Measurements from ChEMBL document CHEMBL4028903 (J Med Chem, 2017).
Active and inactive are the calls of the source. The calls are words filed in the database; no cut-off is given here.

How the values were obtained:
[1] = Drug uptake in Sprague-Dawley rat plasma at 0.3 mg/kg, po qd administered via gavage measured 1 hr post last dose on day 14 by LC-MS/MS analysis; assay type: ADME, organism-based
[2] = Cmax in Sprague-Dawley rat at 0.01 mg/kg, po qd administered via gavage measured on day 1 by LC-MS/MS analysis; assay type: ADME, organism-based; parameters: dose 0.01 mg/kg, route oral; details: in vivo
[3] = Oral bioavailability in rat at 1 mg/kg administered via gavage by LC-MS/MS analysis; assay type: ADME, organism-based; details: in vivo
Outline: (§1)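 IV dosing used a solution in 75% PEG300:25% D5W for mouse and rat, and a solution in 20% PEG300, 5% solutol, 75% carbonate buffer pH 8 for dog. PO dosing used a suspension in 0.5% methylcellulose, 0.5% Tween80, 99% water for all three species.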

[4] = Volume of distribution at steady state in rat at 3 mg/kg, iv by LC-MS/MS analysis; assay type: ADME, organism-based; details: in vivo, read-out: Vdss
Outline: (§2)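 Rats were dosed IV as a solution in 75% PEG300:25% D5W, or orally as a suspension in 0.5% methylcellulose, 0.5% Tween80 and 99% water.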

Rattus norvegicus [5] = experiment: Drug metabolism in rat assessed as taurine conjugated metabolite formation at 3 mg/kg, iv or 1 mg/kg, po administered via gavage by LC-MS/MS analysis; assay type: ADME, organism-based; details: in vivo
[6] = Drug uptake in Sprague-Dawley rat plasma at 0.01 mg/kg, po qd administered via gavage measured 1 hr post last dose on day 14 by LC-MS/MS analysis; assay type: ADME, organism-based
[7] = Cmax in mouse at 10 mg/kg, po administered via gavage by LC-MS/MS analysis; assay type: ADME, organism-based; parameters: dose 10 mg/kg, route oral; details: in vivo
Outline: (§3)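 Single oral dose given as a suspension in 0.5% methylcellulose, 0.5% Tween80 and 99% water. Doses were 10 mg/kg in mouse, 1 mg/kg in rat and 2 mg/kg in dog.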

Rattus norvegicus [8] = experiment: In vivo agonist activity at FXR in Sprague-Dawley rat assessed as induction of BSEP mRNA level in liver at 0.003 mg/kg, po qd for 14 days measured 7 hrs post last dose on day 14 by qPCR analysis; assay type: functional, organism-based
[9] = Drug uptake in Sprague-Dawley rat liver at 0.3 mg/kg, po qd administered via gavage measured 7 hrs post last dose on day 14 by LC-MS/MS analysis; assay type: ADME, organism-based; details: read-out: Drug uptake
Outline: (§4)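 Drug concentration in liver was quantified from tissue homogenates, so these are total levels. Unbound liver concentration was not determined.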

[10] = Half life in mouse at 5 mg/kg, iv by LC-MS/MS analysis; assay type: ADME, organism-based; details: in vivo
Outline: (§5)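 Single IV dose given as a solution. Mouse and rat received it in 75% PEG300:25% D5W. Dog received it in 20% PEG300, 5% solutol and 75% carbonate buffer pH = 8. Plasma was sampled for PK parameters.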

[11] = AUC (0 to 24 hrs) in Sprague-Dawley rat at 0.01 mg/kg, po qd administered via gavage measured on day 11 by LC-MS/MS analysis; assay type: ADME, organism-based; parameters: dose 0.01 mg/kg, time < 24 hr, route oral; details: in vivo
[12] = Drug uptake in Sprague-Dawley rat liver at 3 mg/kg, po qd administered via gavage measured 7 hrs post last dose on day 14 by LC-MS/MS analysis; assay type: ADME, organism-based; details: read-out: Drug uptake; outline: as §4
[13] = AUC in dog at 2 mg/kg, po administered via gavage by LC-MS/MS analysis; assay type: ADME, organism-based, Canis lupus familiaris; details: in vivo; outline: as §3
[14] = Cmax in rat at 10 mg/kg, po administered via gavage by LC-MS/MS analysis; assay type: ADME, organism-based; parameters: dose 10 mg/kg, route oral; details: in vivo; outline: as §2
Rattus norvegicus [15] = experiment: Dose normalized AUC (0 to 24 hrs) in Sprague-Dawley rat at 0.003 mg/kg, po qd administered via gavage measured on day 11 by LC-MS/MS analysis; assay type: ADME, organism-based; details: in vivo
Rattus norvegicus [16] = experiment: Dose normalized AUC (0 to 24 hrs) in Sprague-Dawley rat at 0.1 mg/kg, po qd administered via gavage measured on day 1 by LC-MS/MS analysis; assay type: ADME, organism-based; details: in vivo
Rattus norvegicus [17] = experiment: In vivo agonist activity at FXR in Sprague-Dawley rat assessed as induction of SHP mRNA level in liver at 0.01 mg/kg, po qd for 14 days measured 7 hrs post last dose on day 14 by qPCR analysis; assay type: functional, organism-based
[18] = Half life in dog at 0.5 mg/kg, iv by LC-MS/MS analysis; assay type: ADME, organism-based, Canis lupus familiaris; details: in vivo; outline: as §5
[19] = Drug uptake in Sprague-Dawley rat liver at 0.1 mg/kg, po qd administered via gavage measured 7 hrs post last dose on day 14 by LC-MS/MS analysis; assay type: ADME, organism-based; details: read-out: Drug uptake; outline: as §4
[20] = Drug uptake in Sprague-Dawley rat plasma at 1 mg/kg, po qd administered via gavage measured 1 hr post last dose on day 14 by LC-MS/MS analysis; assay type: ADME, organism-based
[21] = AUC (0 to 24 hrs) in Sprague-Dawley rat at 0.003 mg/kg, po qd administered via gavage measured on day 11 by LC-MS/MS analysis; assay type: ADME, organism-based; parameters: time < 24 hr, dose 0.003 mg/kg, route oral; details: in vivo
[22] = AUC (0 to 24 hrs) in Sprague-Dawley rat at 0.3 mg/kg, po qd administered via gavage measured on day 11 by LC-MS/MS analysis; assay type: ADME, organism-based; parameters: dose 0.3 mg/kg, time < 24 hr, route oral; details: in vivo
Rattus norvegicus [23] = experiment: In vivo agonist activity at FXR in po dosed Sprague-Dawley rat assessed as induction of SHP mRNA level in ileum administered once daily for 14 days measured 7 hrs post last dose on day 14 by qPCR analysis; assay type: functional
[24] = Drug uptake in Sprague-Dawley rat liver at 0.01 mg/kg, po qd administered via gavage measured 7 hrs post last dose on day 14 by LC-MS/MS analysis; assay type: ADME, organism-based; details: read-out: Drug uptake; outline: as §4
[25] = Drug uptake in Sprague-Dawley rat plasma at 0.003 mg/kg, po qd administered via gavage measured 7 hrs post last dose on day 14 by LC-MS/MS analysis; assay type: ADME, organism-based
[26] = Drug uptake in Sprague-Dawley rat liver at 0.01 mg/kg, po qd administered via gavage measured 1 hr post last dose on day 14 by LC-MS/MS analysis; assay type: ADME, organism-based; details: read-out: Drug uptake; outline: as §4
[27] = Oral bioavailability in dog at 2 mg/kg administered via gavage by LC-MS/MS analysis; assay type: ADME, organism-based, Canis lupus familiaris; details: in vivo; outline: as §1
Rattus norvegicus [28] = experiment: Dose normalized AUC (0 to 24 hrs) in Sprague-Dawley rat at 0.01 mg/kg, po qd administered via gavage measured on day 1 by LC-MS/MS analysis; assay type: ADME, organism-based; details: in vivo
[29] = target: T1, G-protein coupled bile acid receptor 1 (Mus musculus, UniProt Q80SS6); experiment: Agonist activity at mouse TGR5
T1 sequence (Q80SS6 whole entry): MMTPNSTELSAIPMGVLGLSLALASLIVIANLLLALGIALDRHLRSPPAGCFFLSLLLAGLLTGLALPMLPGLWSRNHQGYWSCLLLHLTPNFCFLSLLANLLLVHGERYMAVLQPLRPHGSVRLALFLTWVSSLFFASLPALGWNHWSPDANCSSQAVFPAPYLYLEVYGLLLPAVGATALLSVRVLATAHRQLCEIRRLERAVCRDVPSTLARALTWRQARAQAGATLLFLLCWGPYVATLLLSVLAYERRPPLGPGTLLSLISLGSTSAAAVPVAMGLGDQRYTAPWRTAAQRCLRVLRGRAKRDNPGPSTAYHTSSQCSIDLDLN

[30] = AUC (0 to 24 hrs) in Sprague-Dawley rat at 0.03 mg/kg, po qd administered via gavage measured on day 11 by LC-MS/MS analysis; assay type: ADME, organism-based; parameters: time < 24 hr, dose 0.03 mg/kg, route oral; details: in vivo

O=C(O)c1cc(F)c2nc(N3C4CCC3CC(OCc3c(-c5ccccc5OC(F)(F)F)noc3C3CC3)C4)sc2c1 (stereo not given)
concentration at 1 h [1]: 6.84 nM | Cmax [2]: 0.44 nM | bioavailability [3]: 10% | Vd [4]: 0.72 L/kg | Drug metabolism (Rattus norvegicus [5]): Metabolite_Notdetected | concentration at 1 h [6]: 0.37 nM | Cmax [7]: 1190 nM | Activity (Rattus norvegicus [8]): Active | concentration at 7 h [9]: 92.8 nM | half-life [10]: 2.6 h | AUC at 24 h [11]: 0.005 µM·h | concentration at 7 h [12]: 640 nM | AUC [13]: 3.66 µM·h | Cmax [14]: 2280 nM | AUC/dose (Rattus norvegicus [15]): 756 nM·h | AUC/dose (Rattus norvegicus [16]): 410 nM·h | Activity (Rattus norvegicus [17]): Active | half-life [18]: 7.4 h | concentration at 7 h [19]: 45 nM | concentration at 1 h [20]: 16.4 nM | AUC at 24 h [21]: 0.002 µM·h | AUC at 24 h [22]: 0.19 µM·h | ED50 (Rattus norvegicus [23]): 0.01 mg/kg | concentration at 7 h [24]: 5.18 nM | concentration at 7 h [25]: 0.12 nM | concentration at 1 h [26]: 8.35 nM | bioavailability [27]: 10% | AUC/dose (Rattus norvegicus [28]): 443 nM·h | EC50 [29]: > 10 µM | AUC at 24 h [30]: 0.02 µM·h
